Assay [1] deals with T1, Pf N-Myristoyl Transferase (Plasmodium falciparum, UniProt Q8ILW6).
T1 sequence (Q8ILW6 1-410): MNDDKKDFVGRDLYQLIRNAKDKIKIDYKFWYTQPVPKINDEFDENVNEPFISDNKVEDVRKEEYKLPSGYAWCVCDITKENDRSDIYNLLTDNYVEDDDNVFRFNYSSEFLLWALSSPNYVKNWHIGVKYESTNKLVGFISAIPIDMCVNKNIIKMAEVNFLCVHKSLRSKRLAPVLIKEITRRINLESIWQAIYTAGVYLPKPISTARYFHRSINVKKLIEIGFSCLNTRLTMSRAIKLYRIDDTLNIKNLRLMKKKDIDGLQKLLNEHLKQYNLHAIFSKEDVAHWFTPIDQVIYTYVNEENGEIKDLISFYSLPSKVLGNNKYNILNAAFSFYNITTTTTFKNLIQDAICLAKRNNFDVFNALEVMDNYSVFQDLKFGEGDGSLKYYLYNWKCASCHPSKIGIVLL
Description: N-myristoyltransferase biochemical assay. The following applies: read-out: NMT IC50, positive control.

Assay [2] has as its system P. falciparum strain 3d7. Kind of assay: erythrocyte-based P. falciparum strain 3d7 infection. The class given is cell-based. Conditions: Plasmodium falciparum, 3D7, read-out: EC50 against P. falciparum in vitro. In a few lines:
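P. falciparum was grown in erythrocytes. The primary screen used 1.25 μM, and ≥50% growth inhibition counted as a hit. Hits were retested in 8-point dose-response curves for EC₅₀ against sulfadoxine-resistant 3D7 and multidrug-resistant W2. Compounds with CC₅₀/EC₅₀ <5 (Huh7 cells) or that quenched fluorescence were excluded.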

For assay [3], the target named is T2, Pf dUTPase (Plasmodium falciparum, UniProt Q8II92).
T2 sequence (Q8II92 1-173): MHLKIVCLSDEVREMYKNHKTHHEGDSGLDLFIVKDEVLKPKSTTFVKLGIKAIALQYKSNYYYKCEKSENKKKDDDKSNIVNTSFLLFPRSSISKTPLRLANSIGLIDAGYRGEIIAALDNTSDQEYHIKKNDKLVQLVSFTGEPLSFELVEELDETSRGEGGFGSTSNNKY
Description: dUTPase biochemical assay.

Assay [4] addresses Pf Adenylosuccinate Synthase (Plasmodium falciparum, UniProt Q9U8D3). Kind of assay: adenylosuccinate synthetase biochemical assay.

SMILES strings stand for the structures.

Pf Adenylosuccinate Synthase, sequence (Q9U8D3 whole entry): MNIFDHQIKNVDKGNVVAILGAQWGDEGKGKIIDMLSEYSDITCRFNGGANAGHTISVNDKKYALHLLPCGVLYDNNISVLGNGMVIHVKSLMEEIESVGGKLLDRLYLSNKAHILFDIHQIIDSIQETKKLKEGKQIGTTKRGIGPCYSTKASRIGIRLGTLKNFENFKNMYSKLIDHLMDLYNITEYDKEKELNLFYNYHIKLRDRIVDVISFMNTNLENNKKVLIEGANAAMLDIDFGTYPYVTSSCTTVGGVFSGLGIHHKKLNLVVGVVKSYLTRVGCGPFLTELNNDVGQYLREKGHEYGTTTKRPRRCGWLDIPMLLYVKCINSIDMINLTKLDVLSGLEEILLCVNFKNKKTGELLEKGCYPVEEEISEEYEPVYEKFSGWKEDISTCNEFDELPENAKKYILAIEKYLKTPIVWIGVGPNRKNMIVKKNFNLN

Broadly, the IC50 is the concentration at which inhibition is half-maximal. With `O=C(O)C1=CC(=C(c2ccc(O)c(C(=O)O)c2)c2ccc(O)c(C(=O)O)c2)C=CC1=O` [aurintricarboxylate], the half-maximal inhibitory concentration (IC50) in assay [1] was ~3 µM.

One may read the EC50 as the concentration giving half of the maximal effect. On to `O=P(O)(O)C(O)(Cc1ccccc1)P(=O)(O)O` [(1-hydroxy-2-phenylethylidene)bis-phosphonic acid], for which the EC50 in assay [2] was ~7.05 µM.

`O=c1ccn([C@H]2C[C@H](O)[C@@H](COC(c3ccccc3)(c3ccccc3)c3ccccc3)O2)c(=O)[nH]1` [2′-deoxy-5′-O-(triphenylmethyl)uridine] registered an IC50 in assay [3] of 2.4 µM.

Molecule `O=CN(O)CC(=O)O` [Hadacidin] gave an IC50 in assay [4] of 62 µM.

Source of the values: paper PMC3108854 (Molecular and biochemical parasitology, 2010).
